Measured values gathered from unrelated publications.
Each line is one published result; the experiments were not run side by side.
EGFR L861Q: Epidermal growth factor receptor (EGFR, Homo sapiens, UniProt P00533, L861Q)
EGFR L858R: Epidermal growth factor receptor (EGFR, Homo sapiens, UniProt P00533, L858R)
EGFR L858R/T790M: Epidermal growth factor receptor (EGFR, Homo sapiens, UniProt P00533, L858R/T790M)
EGFR del752-759: Epidermal growth factor receptor (EGFR, Homo sapiens, UniProt P00533, del752-759)
EGFR G719C: Epidermal growth factor receptor (EGFR, Homo sapiens, UniProt P00533, G719C)
EGFR del747-750/T751S: Epidermal growth factor receptor (EGFR, Homo sapiens, UniProt P00533, del747-750/T751S)
EGFR G719S: Epidermal growth factor receptor (EGFR, Homo sapiens, UniProt P00533, G719S)
EGFR A750P/del747-749: Epidermal growth factor receptor (EGFR, Homo sapiens, UniProt P00533, A750P/del747-749)
EGFR del746-750: Epidermal growth factor receptor (EGFR, Homo sapiens, UniProt P00533, del746-750)
EGFR T790M: Epidermal growth factor receptor (EGFR, Homo sapiens, UniProt P00533, T790M)
EGFR del747-752/P753S: Epidermal growth factor receptor (EGFR, Homo sapiens, UniProt P00533, del747-752/P753S)

Structure (SMILES) | target | observed | method | tested at | remaining binding [%]
O=C(c1ccc(Nc2ncc(Cl)c(-c3ccc(Cl)s3)n2)cc1)N1CCC(N2CCCC2)CC1 | EGFR L861Q | binding | competition with immobilised ligand | 1 µM | 100
O=C(NCC1CCOCC1)c1n[nH]cc1NC(=O)c1c(F)cccc1F | EGFR L858R | binding | competition with immobilised ligand | 1 µM | 89
CC1CCCN1c1nccc(-c2cnn3ncccc23)n1 (centres unmarked) | EGFR L858R/T790M | binding |  | 1 µM | 100
O=C(NCCCN1CCOCC1)c1ccc(Nc2nccc(-c3cc4ccccc4s3)n2)cc1 | EGFR del752-759 | binding | competition with immobilised ligand | 1 µM | 100
O=C(N1CCS(=O)(=O)CC1)N1C[C@H](c2ccc(OC(F)(F)F)cc2)C[C@H](c2nc(C3CC3)no2)C1 | EGFR L858R | cell-free assay | competition with immobilised ligand | 1 µM | 100
CNC(=O)[C@@H]1CC[C@@H](n2c(-c3ccc4cnccc4c3)nc3ccc(C(=O)NCc4cccc(C(N)=O)c4)cc32)C1 | EGFR G719C | binding | competition with immobilised ligand | 1 µM | 100
CC(=O)Nc1c(C(C)=O)c(=O)n(C)c2nc(-c3ccc(Cl)cc3Cl)c(-c3ccc(Cl)cc3)cc12 | EGFR del747-750/T751S | cell-free assay | competition with immobilised ligand | 1 µM | 100
F[C@@H]1CCN(c2nccc(-c3cnn4ncccc34)n2)C1 | EGFR G719S | binding |  | 1 µM | 100
c1cncc(-c2cccc(Nc3nccc(NC4CCCCC4)n3)c2)c1 | EGFR del752-759 | binding | competition with immobilised ligand | 10 µM | 69
CN(CCCC(F)(F)F)c1nccc(-c2cnn3ncccc23)n1 | EGFR G719C | binding |  | 1 µM | 100
CCN1CCN(Cc2ccc(C(=O)Nc3ccc(C)c(Oc4ccc5c(c4)CC(=O)N5)c3)cc2C(F)(F)F)CC1 | EGFR A750P/del747-749 | binding | competition with immobilised ligand | 1 µM | 100
COc1cnc(Nc2cccc(S(N)(=O)=O)c2)nc1N1CCN(c2ccccc2)C(=O)C1 | EGFR G719S | binding | competition with immobilised ligand | 1 µM | 100
COc1ccnn2ncc(-c3ccnc(N(C)C)n3)c12 | EGFR del746-750 | binding |  | 1 µM | 97
CSc1cccnc1N1CCN(Cc2nc3ccccc3[nH]2)CC1 | EGFR T790M | cell-free assay | competition with immobilised ligand | 1 µM | 85
CN1CCN(c2ccc(Nc3nccc(-c4ccccc4)n3)cc2C(F)(F)F)CC1 | EGFR del746-750 | binding |  | 10 µM | 56
COc1cnc(Nc2cccc(S(N)(=O)=O)c2)nc1N1CCN(c2ccccc2)CC1 | EGFR T790M | binding | competition with immobilised ligand | 1 µM | 72

Structure (SMILES) | target | observed | method | tested at | remaining binding [%]
Nc1ncc2c(n1)-c1c([nH]c3ccc(C#CC4CC4)cc13)CCCC2 | EGFR del752-759 | binding | competition with immobilised ligand | 1 µM | 100
COc1ncc2cc3ccccc3nc2c1C#N | EGFR L858R | cell-free assay | competition with immobilised ligand | 5 µM | 99
O=C(c1ccc(Nc2nccc(-c3cc4ccccc4s3)n2)cc1)N1CCC(N2CCCC2)CC1 | EGFR T790M | binding | competition with immobilised ligand | 1 µM | 67
C[C@H]1CCN(c2nccc(-c3cnn4ncccc34)n2)C1 | EGFR L861Q | binding |  | 1 µM | 81
O=C(c1ccc(Nc2ncc(Cl)c(-c3cc4ccccc4s3)n2)cc1)N1CCC(N2CCCC2)CC1 | EGFR G719C | binding | competition with immobilised ligand | 1 µM | 88
CC(=O)C1=C(C)N(c2cccc(C(F)(F)F)c2)C(=O)N[C@@H]1c1ccc(C#N)nc1 | EGFR G719C | cell-free assay | competition with immobilised ligand | 1 µM | 100
O=C(NCCCN1CCOCC1)c1ccc(Nc2ncc(Cl)c(-c3ccc(Cl)s3)n2)cc1 | EGFR G719S | binding | competition with immobilised ligand | 1 µM | 100
O=C(Nc1c[nH]nc1C(=O)NC1CCNCC1)c1cc(F)cc(F)c1 | EGFR A750P/del747-749 | binding | competition with immobilised ligand | 1 µM | 80
Cn1nc(C(F)(F)F)cc1-c1cnc(N2CCc3cc(S(=O)(=O)Nc4c(F)cc(Cl)cc4F)cc(N4CCCC4=O)c32)nc1 | EGFR del747-752/P753S | cell-free assay | competition with immobilised ligand | 1 µM | 100
CN1CCN(c2ccc(Nc3nccc(-c4cccc([N+](=O)[O-])c4)n3)cc2C(F)(F)F)CC1 | EGFR G719C | binding |  | 10 µM | 69
O=C(O)[C@H]1[C@H](Cn2nnc3ccccc3c2=O)CC[C@@H]1C(=O)c1ccc(OCCC2CCOCC2)cc1 | EGFR del747-750/T751S | cell-free assay | competition with immobilised ligand | 1 µM | 65
Cc1cnn2ncc(-c3ccnc(N(C)C)n3)c2c1 | Epidermal growth factor receptor (EGFR, Homo sapiens, UniProt P00533) | binding |  | 1 µM | 75
CNC(=O)Nc1ccc2c(c1)[C@@]1(CC2)OC(=O)N(CC(=O)N(Cc2ccc(F)cc2)[C@@H](C)C(F)(F)F)C1=O | EGFR A750P/del747-749 | cell-free assay | competition with immobilised ligand | 1 µM | 96
N[C@@H]1CCN(c2nccc(-c3cnn4ncccc34)n2)C1 | EGFR L858R/T790M | binding |  | 1 µM | 100
CCC(=N\O)/C(C)=C/c1ccc(F)cc1 | EGFR L858R | cell-free assay | competition with immobilised ligand | 1 µM | 65
Cc1cnc(Nc2ccc(C(=O)N3CCC(N4CCCC4)CC3)cc2)nc1-c1cc2ccccc2s1 | EGFR del747-752/P753S | binding | competition with immobilised ligand | 1 µM | 100
